CRFBP-R2 block: blocks CRF-induced signaling of the CRF-BP/CRF-R2 complex; AID 588475; hit rate 0.59% among 350,000; HEK293 CRF-R2/CRF-BP, CRF-induced calcium fluorescence; inhibition, % at 11.8 µM;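 active = inhibition of the ligand-induced calcium signal above about 50% at the single tested concentration, limit read from the data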
PKA-R1A act: PKA-R1A complex activation; P00514+P68181; PKA-R1A dissociation, Cy5-IP20 fluorescence polarization; scaled: DMSO 0%, 113 µM cGMP 100%; activation, % at 11.4 µM; hit rate 0.083% among 340,000; AID 504707;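 active = percent activation above the mean of all tested compounds plus 3 SD, cut at about 19% in these data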;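 note: higher means more PKAc released from R1A so a rise in polarization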
S100A4 MyoIIA: S100A4-myosin IIA interaction inhibition; inhibition, % at 10.7 µM; P26447; AID 652163; S100A4/TAMRA-MyoIIA peptide fluorescence polarization; hit rate 0.14% among 360,000;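 active = mean inhibition of at least 70% across replicates, with every replicate also reaching that level; inconclusive = mean inhibition reaches 70% but some replicates fall short; inactive = mean inhibition below 70%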
Target sequence (P26447 whole entry, looked up): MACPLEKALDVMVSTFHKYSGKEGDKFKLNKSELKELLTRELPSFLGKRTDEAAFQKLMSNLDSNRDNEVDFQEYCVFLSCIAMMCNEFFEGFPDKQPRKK
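assay system = human S100A4 monomer with TAMRA-labelled myosin IIA peptide | also added = labelled myosin peptide probe, 5 nM | incubation = 5 min between mix addition and reading | control set = DMSO and TFP controls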
PKA-R2B act: PKA-R2B complex activation; P22694+P31323; PKA-R2B holoenzyme dissociation, Cy5-IP20 fluorescence polarization; R2B truncated from residue 108, S112A mutant; 0% DMSO only, 100% 113 µM cGMP; activation, % at 11.4 µM; hit rate 0.079% among 340,000;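 active = activation above a cutoff set at the mean over all compounds plus 3 SD, cut at about 18% in these data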;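 note: higher means more holoenzyme dissociation and a rise in polarization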
SIRT5 inh: inhibitors of human sirtuin-5 desuccinylase. Purified SirT5, succinyl-peptide AMC, trypsin-coupled fluorescence. inhibition, % at 15 µM. hit rate 1.1% among 330,000. AID 652115; in the data active = inhibition above about 15%; inconclusive = no clear call, values can overlap the other calls
Target sequence (Q9NXA8 whole entry, looked up): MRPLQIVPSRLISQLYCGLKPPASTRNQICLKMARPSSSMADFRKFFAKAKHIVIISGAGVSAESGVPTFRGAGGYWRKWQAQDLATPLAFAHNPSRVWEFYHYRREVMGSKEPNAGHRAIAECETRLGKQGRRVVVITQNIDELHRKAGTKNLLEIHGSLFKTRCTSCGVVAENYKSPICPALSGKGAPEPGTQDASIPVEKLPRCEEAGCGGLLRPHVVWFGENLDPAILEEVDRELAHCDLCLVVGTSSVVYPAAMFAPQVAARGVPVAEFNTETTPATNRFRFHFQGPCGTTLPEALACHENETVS
R1A FP artifact: FP assay interference, PKA-R1A counter-screen | shares compounds with PKA-R1A act | Cy5-IP20 peptide alone, fluorescence polarization artifact counterscreen | activation, % at 11.4 µM | hit rate 7% among 280 | AID 504799;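 active = mean activation over triplicate runs exceeds the adjusted cutoff derived for the parent primary screen, cut at about 19% in these data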;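 note: no PKA protein present so any polarization rise reflects compound interference; higher means stronger polarization artifact and likely false positive in parent screen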
PKA-R1A confirm: PKA-R1A complex activation, confirmation; shares compounds with PKA-R1A act; hit rate 9% among 280; activation, % at 11.4 µM; Cy5-IP20 fluorescence polarization, PKA-R1A holoenzyme dissociation;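 active = mean activation over replicate wells exceeds the adjusted hit threshold taken from the earlier primary screen, cut at about 20% in these data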
Hits are given with their value; i = inactive; ? = inconclusive; nt = no result shown. Sampled rows, rich in hits. Any-hit rate of the full collection: about 1.5%.

SMILES	CRFBP-R2 block	PKA-R1A act	S100A4 MyoIIA	PKA-R2B act	SIRT5 inh	R1A FP artifact	PKA-R1A confirm
C[C@@H]1CN([C@@H](C)CO)C(=O)c2cc(NS(=O)(=O)c3ccc(F)cc3)ccc2O[C@@H](C)CCCCO[C@H]1CN(C)S(=O)(=O)c1cccs1	nt	nt	i	nt	i	nt	nt
C[C@@H]1CN([C@H](C)CO)C(=O)c2cc(Br)cnc2O[C@H]1CN(C)C(=O)c1ccccc1F	nt	nt	i	nt	i	nt	nt
Cc1nn(C)cc1NC(=O)C[C@H]1CC[C@@H]2[C@H](COc3ccc(NC(=O)C4CCOCC4)cc3C(=O)N2C)O1	nt	nt	i	nt	i	nt	nt
CSCc1nc2scc(-c3ccccc3)c2c(=O)[nH]1	i	i	i	i	i	nt	nt
CCOC(=O)C1=NNC(C(=O)c2ccc(OC)cc2)C1c1ccccc1 (stereo not drawn)	i	20	nt	i	nt	i	i
Cc1ccc(S(=O)(=O)N(Cc2ccccc2)c2ccccc2C(=O)Nc2ccccc2C(=O)NCc2ccco2)cc1	i	i	i	i	i	nt	nt
Cc1cc(C)c2c(CC(=O)NNC(=O)c3ccccc3)coc2c1	i	27	i	i	i	i	i
CCSc1nc2c(c(=O)[nH]1)C(c1cccnc1)C(C(=O)OC)=C(C)N2 (stereo not drawn)	i	20	nt	i	nt	i	i
CC(=O)N(C)C[C@H]1Oc2ncc(-c3ccccc3F)cc2C(=O)N([C@H](C)CO)C[C@@H]1C	nt	nt	i	nt	i	nt	nt
C/C(=N/NC(=O)c1cccs1)c1ccc(NC(=O)COc2ccc(Cl)cc2)cc1	i	19	nt	i	nt	i	i
Cc1c(Br)cc(C(=O)NC2CCCCC2)c(C)c1C	i	23	nt	i	nt	i	i
CO[C@@H]1CN(C)C(=O)c2ccc(NC(=O)C3CC3)cc2OC[C@@H](C)N(C(=O)c2ccccc2F)C[C@@H]1C	nt	nt	i	nt	i	nt	nt
CCC(=O)N1CC(=O)N2[C@H](CO)[C@H](c3ccc(C#Cc4cccc(F)c4)cc3)[C@@H]2C1	nt	nt	i	nt	i	nt	nt
COCCNC(=O)[C@@H]1[C@@H](CO)[C@@H]2Cn3c(ccc(-c4ccc(F)cc4)c3=O)[C@H]1N2C	nt	nt	i	nt	i	nt	nt
C[C@H](CO)N1C[C@H](C)[C@@H](CN(C)Cc2ccncc2)Oc2ccc(NS(C)(=O)=O)cc2C1=O	nt	nt	i	nt	i	nt	nt
CN(C)CCNC(=O)c1c(CSc2ccc(Cl)cc2)noc1C(=O)NCc1ccccc1	i	20	i	i	i	i	i
COc1cccc(S(=O)(=O)Nc2ccc3c(c2)C(=O)N(C)C[C@@H](OC)[C@@H](C)CN(C(=O)Cc2cccnc2)[C@@H](C)CO3)c1	nt	nt	i	nt	nt	nt	nt
CC1(C(=O)NCC2CC2)C=CC2(CCCCC2)N1C(=O)c1ccccc1 (stereo not drawn)	i	i	i	i	i	nt	nt
Cc1nc(-c2ccccc2)sc1C1(C)CC(c2ccc(OC(F)(F)F)cc2)=NO1 (stereo not drawn)	i	19	i	i	i	i	i
Cc1ccc(S(=O)(=O)n2cnc(C)c2)cc1	i	20	i	i	i	i	i
CC1CCC2(CC1)NC(=S)N(c1ccccc1)N2 (stereo not drawn)	i	19	nt	i	nt	i	i
CC1=NN(c2ccc(Cl)c(C(=O)O)c2)C(=O)C1	i	i	i	i	i	nt	nt
Cc1cc(C)c2c(CC(=O)NC(C)C)coc2c1	i	i	i	i	i	nt	nt
CC(=O)Nc1ccc(S(=O)(=O)N2CCc3cc4c(cc3C2C)OCCCO4)cc1 (stereo not drawn)	i	21	i	i	i	i	i
COc1ccc(N2C(=O)CSC2c2ccc([N+](=O)[O-])cc2)cc1 (stereo not drawn)	83	20	i	i	i	i	i
SMILES	CRFBP-R2 block	PKA-R1A act	S100A4 MyoIIA	PKA-R2B act	SIRT5 inh	R1A FP artifact	PKA-R1A confirm
NC(=O)C1CCN(C(=O)C(=O)c2cn(CC(=O)N3CCCC3)c3ccccc23)CC1	i	20	i	i	i	i	i
COC(=O)C1=CN(c2cccc(Cl)c2)C=C(C(=O)OC)C1c1cccc(OC)c1	i	19	i	i	i	i	i
COc1ccc(CN(C)CC(=O)NC(=O)NCc2ccccc2)cc1OC	i	21	i	i	i	i	i
CC(C)(O)C#Cc1ccc([C@H]2[C@@H](CO)N3CCCCN(C(=O)c4ccncc4)C[C@@H]23)cc1	nt	nt	i	nt	i	nt	nt
C[C@@H](NC(=O)[C@@H]1N[C@@H]2c3ccc(-c4ccncc4)c(=O)n3C[C@@H]2[C@H]1CO)c1ccccc1	nt	nt	i	nt	i	nt	nt
COc1ccc(/C=C(\C#N)C(=O)OCCNC(=O)c2ccncc2)cc1	i	20	i	i	i	i	i
CCN(CC(=O)Nc1ccccc1OC)C(=O)CSCc1ccc(C)cc1	i	22	i	i	i	i	i
COc1ccc(C2C(C#N)=C(N)OC(C(C)(C)C)=C2C#N)cc1OC (stereo not drawn)	i	20	nt	i	nt	i	i
C[C@H]1CN([C@@H](C)CO)S(=O)(=O)c2ccc(C#Cc3ccccc3)cc2O[C@H]1CN(C)CC1CC1	nt	nt	i	nt	i	nt	nt

Source: PubChem BioAssay
